Exocytosis inh – lytic granule exocytosis inhibition; 0.66% of 360,000 active; inhibition, % at 10 µM; TALL-104 LAMP-1 surface exposure, flow cytometry; cells stimulated with thapsigargin and PMA; AID 651702;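 active = inhibition above about 55%, limit read from the data; inconclusive = no clear call, values can overlap the other calls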
CSN inh – CSN deneddylation inhibition | AID 651999 | Purified CSN, SCF-Nedd8-OG deneddylation, fluorescence polarization | inhibition, % at 12.5 µM | 0.38% of 360,000 active;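 active = pattern-corrected inhibition above about 35%, with an unprinted fluorescence ratio check between 0.5 and 1.5, limit read from the data, passing the limit was not always enough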;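 also: 0% = enzyme with substrate and 100% = substrate without enzyme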
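Assay system: HEK293T-derived human Csn5 enzyme; quantity: 0.24 nM enzyme; medium: Tris/NaCl/DTT buffer, pH 7.5; also added: substrate SCFSkp2-Nedd8OG, 10 nM; doses: 12.5 µM compound; schedule: 90 min reaction at room temperature; signal: FP; read-out: % inhibition of substrate cleavage by Csn5; benchmarks: substrate-only high control, full reaction low control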
Myeloid diff 2 – promotes myeloid progenitor differentiation; ER-HoxA9 myeloid progenitors, lysozyme-GFP differentiation, flow cytometry; calls only at 10 µM; 1% of 360,000 active; AID 624256;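 active = normalized GFP-positive differentiation at or above the plate's own cutoff, the solvent-only control mean plus 3 SD; inconclusive = no clear call, values can overlap the other calls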;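 also: cells exposed to compound for four days before flow analysis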
HNF4A DNA FP – change in binding of human HNF4 alpha to DNA; HNF4a-FITC DNA binding, fluorescence polarization, 1 h; activity change, % at 10 µM; 0.3% of 360,000 active; AID 1224865; in the data active = activity change above about 30%, passing the limit was not always enough
Target sequence (P41235 whole entry, looked up): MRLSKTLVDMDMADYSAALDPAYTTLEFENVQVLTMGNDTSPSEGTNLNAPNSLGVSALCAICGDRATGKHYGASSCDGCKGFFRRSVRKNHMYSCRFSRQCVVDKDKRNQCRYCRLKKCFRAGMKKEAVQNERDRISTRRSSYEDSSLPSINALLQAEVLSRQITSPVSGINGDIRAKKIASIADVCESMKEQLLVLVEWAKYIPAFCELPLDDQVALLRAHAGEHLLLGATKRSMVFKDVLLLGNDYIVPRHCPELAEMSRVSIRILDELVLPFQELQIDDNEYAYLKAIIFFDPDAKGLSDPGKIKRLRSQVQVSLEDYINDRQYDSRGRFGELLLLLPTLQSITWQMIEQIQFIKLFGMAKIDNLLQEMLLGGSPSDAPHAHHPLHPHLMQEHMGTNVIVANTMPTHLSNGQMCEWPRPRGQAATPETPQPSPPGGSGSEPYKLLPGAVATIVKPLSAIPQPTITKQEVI
Active calls of the source: *; i = inactive; ? = inconclusive; + = active, no number. Compounds with a hit are over-represented: about 2.2% of the library has one in this group of screens.

SMILES | Exocytosis inh | CSN inh | Myeloid diff 2 | HNF4A DNA FP
S=C(Nc1ccc(Cl)cc1)N1CCOCC1 | 0 | 42* | i | 2
CCN(CC)c1ccc(/C=C/C(=O)C2C(=O)C=C(C)OC2=O)cc1 (centres undefined) | -1 | -93 | + | 76
O=S(=O)(c1ccccc1)N1CCCCC1CCc1ccccc1 (centres undefined) | -4 | 3 | i | 6
Cc1ccc(C2C(C#N)=C(N)SC(N)=C2C#N)c(C)c1 | 3 | -69 | + | 142
CCOC(=O)c1ccc(Nc2nc(=O)c3cccnc3s2)cc1 | -1 | -6 | i | -1
CCN1C(=O)/C(=C/C=C2/Sc3ccc4ccccc4c3N2CCO)SC1=S | 4 | 7 | + | 19
Brc1ccc(-c2nc(N/N=C/c3cccnc3)c3ccccc3n2)cc1 | 14 | 4 | + | 2
CCc1c(C)nc2c(-c3ccccc3OC)c(C)[nH]n2c1=O | -2 | -3 | i | 2
COC(=O)[C@@H](NCc1cccc(CN[C@H](C(=O)OC)c2ccccc2)c1)c1ccccc1 | 66* | 1 | i | 0
COc1cc(CCC(=O)OCC(=O)Nc2ccc(F)c(F)c2F)cc(OC)c1OC | 1 | -5 | i | 0
CC1=CC(C)(C)n2c(O)c(N=NC(N)=S)c3c(C)ccc1c32 | -4 | 1 | + | -1
COc1ccccc1-n1c([S-])c(C(=O)Nc2ccccc2C(F)(F)F)[n+]2ccc(C(=O)NCCO)cc12 | 63* | -11 | i | 7
CCOC(=O)C1=C(C)N=c2s/c(=C\c3ccc(OC(C)=O)c(OCC)c3)c(=O)n2C1/C=C/c1ccccc1 (centres undefined) | -1 | 8 | i | 8
Cc1ccc2oc(C(=O)NCC3CCOCC3)c(C)c2c1 | -1 | 0 | i | -1
CCC(=O)Nc1c(S(=O)(=O)c2ccc(C)cc2)c2nc3ccccc3nc2n1C(C)c1ccccc1 (centres undefined) | -1 | 0 | i | 2
CC(NS(=O)(=O)c1ccc2c(c1)CC(=O)N2C)c1ccccc1 (centres undefined) | -9 | 0 | i | 1
C[C@]12CCC(=O)CC1CCC1C2CC[C@@]2(C)C1CC[C@@]21CCO1 (some centres undefined) | -16 | 4 | + | -1
CCOC(=O)C1C(c2cc(OC)c(OC)c(OC)c2)NC(=S)NC1(O)C(F)(F)F (centres undefined) | -4 | 37* | i | -1
CCOCc1c(C(=O)NCc2ccccc2CN2CCCC2)oc2ccccc12 | 5 | 4 | i | 8
CS(=O)(=O)N1N=C(c2ccccc2)CC1c1ccc2c(c1)OCO2 (centres undefined) | -1 | 158 | + | 156
Cn1c(=O)n(CC(=O)NCC2CCCO2)c(=O)c2c3c(sc21)COC(C)(C)C3 (centres undefined) | -2 | 0 | i | -1
COc1ccc(OCc2cc(C(=O)N3CCCC(O)C3)no2)c2ccccc12 (centres undefined) | -2 | 0 | i | -1
Cc1cccc2c1NC(=O)/C2=C\C(=O)c1cccs1 | 4 | 2 | i | 0
Cc1ccc(S(=O)(=O)c2nc(S(C)(=O)=O)sc2N2CCCCC2C)cc1 (centres undefined) | 1 | -1 | + | 0
COc1ccc(S(=O)(=O)N(C)CC(=O)NCCN2CCOCC2)cc1Cl | -2 | 0 | i | 1
SMILES | Exocytosis inh | CSN inh | Myeloid diff 2 | HNF4A DNA FP
O=C1C=C(c2ccc(-c3ccccc3)c(F)c2)C[C@@H](c2ccc(Cl)cc2)C1 | -19 | 5 | i | -1
O=C(CNC(=O)c1ccc(Cl)cc1Cl)OCCOc1ccccc1F | -6 | -5 | i | -2
COc1cc2ncnc(NCc3cccc(Cl)c3)c2cc1OC | -1 | -3 | + | 4
CN(C(=S)NC(=O)c1ccccc1)C1CCCCC1 | -5 | 46* | i | 0
COc1cc(OC)c(OC)cc1/C=C1/Cc2ccccc2C1=O | -4 | 10 | i | -48
CCOC(=O)C1=C(N)n2c(s/c(=C\c3ccncc3)c2=O)=C(C(=O)OCC)C1c1ccncc1 (centres undefined) | 0 | -7 | i | -1
Cc1ccc(C(=O)C[n+]2cccc3cc(C)ccc32)cc1 | -9 | 6 | + | 1
FC(F)(F)c1ccc(NC(=S)NC2CCCCC2)cc1 | 0 | -6 | + | 1
O=C1CC[C@@H](O)CCN1CC[C@H](Sc1ccc(Br)cc1)c1ccccc1 | -3 | 3 | i | -1
CCOC(=O)c1c(C)[nH]c(C)c1C(=O)COC(=O)c1nn(CC)c(=O)c2ccccc12 | 7 | -8 | i | 3
C#CCOCCOCCOCCNc1nc(N2CCOCC2)nc(N2CCN(C(=O)[C@H](Cc3cc4ccccc4[nH]3)n3cc([C@@H](N)C(C)CC)nn3)CC2)n1 (some centres undefined) | 3 | -1 | i | 1
CC(C)(C)OC(=O)NCc1ccc(CNC(=O)c2nc[nH]c2C(=O)N2CCc3ccccc3C2)cc1 | -7 | -2 | i | -6
CC1(C)CC(=O)C=C(c2ccc(Oc3ccccc3)cc2)C1 | -3 | 2 | i | -2
CCCCn1c(/C=N/Nc2nc3ccccc3[nH]2)nc2ccccc21 | 6 | 0 | + | 2
C=CCn1c(NC(=O)c2ccccc2Cl)c(C#N)c2nc3ccccc3nc21 | 29 | 57* | i | 64*
COc1ccc(-n2nc(C(=O)Nc3ccc(OC)c(OC)c3)c3c4ccccc4n(C)c3c2=O)cc1 | -1 | 48* | i | -2
O=C(NCCN1CCC(n2c(=O)[nH]c3ccccc32)CC1)c1cccs1 | -4 | -4 | i | 1
CCCCN1C(=O)C(=O)NC[C@H]1Cc1cccc2ccccc12 | -7 | 51* | i | 3
CCOC(=O)c1ccc2c(c1)[n+](CC)c(C)n2-c1ccccc1 | 1 | 3 | i | -7
COc1ccc(-c2sc3cc(OC)ccc3c2-c2ccc(OCCN3CCCCC3)cc2)cc1 | 31 | 2 | + | -2
COc1cc(/C=C/c2nc3ccccc3s2)cc(OC)c1O | 5 | 8 | + | 10
CC(C)(C)c1ccc(C(=O)CCC(=O)OCC(=O)NCCc2ccc(S(N)(=O)=O)cc2)cc1 | 2 | -3 | i | 1
Cc1ccc(C(C(=O)NCc2ccc(F)cc2)N(Cc2ccco2)C(=O)c2snc(C(N)=O)c2N)o1 (centres undefined) | 74* | -1 | i | 2
CC(=O)C1=C(O)C(=CC=Cc2ccccc2)OC1=O | 4 | 9 | i | 60*
C=CC[C@H](CC(=O)NCCO)C(=O)NC[C@@H](OC(=O)[C@@H](CC=C)CC(=O)OC(C)(C)C)c1ccccc1 | -7 | -1 | i | -1
CCC(=O)c1c[nH]c(C(=O)NCCc2ccccn2)c1 | -1 | -1 | i | -2
COc1ccc(CN2CCN(CCc3ccccc3)C(CCO)C2)c(Cl)c1OC (centres undefined) | 14 | -3 | i | 0

Source: PubChem BioAssay
